≈ marks a conversion by molar mass, not a printed value. Calls of active or inactive are those of the source. No cut-off for these calls is given here.
What was measured:
P388 = experiment: Cytotoxicity against mouse P388 cells; type: functional, cell-based
Outline: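 P-388 leukemia line (ATCC CCL 46). The value is the sample concentration, in ng/ml, that reduces cell growth by 50%.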

Human alphaherpesvirus 1 [1] = experiment: Antiviral activity against Herpes simplex virus (type 1 / strain F) ATCC VR 733 in african green monkey BSC1 cells assessed as excess radius from disk edge at 40 ug/disk; type: functional, BSC-1; conditions: Human alphaherpesvirus 1, Strain F ATCC VR 733; read-out: IZ
Outline: (§1)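 Disc assay of herpes simplex type I (strain F, ATCC VR 733) on a BSC cell line (ATCC CCL 26). The antiviral zone is scored as excess radius from the disc edge: 2+ = 2-4 mm, 3+ = 4-6 mm, ww = zone over the whole well.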

Human alphaherpesvirus 1 [2] = experiment: Antiviral activity against Herpes simplex virus (type 1 / strain F) ATCC VR 733 in african green monkey BSC1 cells assessed as excess radius from disk edge at 10 ug/disk; type: functional, organism-based; conditions: BSC-1; outline: as §1
[3] = Cytotoxicity against african green monkey BSC1 cells at 40 ug/disk; type: cell-based; conditions: chlorocebus aethiops, bsc-1
Outline: (§2)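 Cytotoxic zone around the disc on a BSC monolayer (ATCC CCL 26), scored as excess radius beyond the disc edge: 2+ = 2-4 mm, 3+ = 4-6 mm, ww = zone over the whole well.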

[4] = Cytotoxicity against african green monkey BSC1 cells at 10 ug/disk; type: cell-based; conditions: chlorocebus aethiops, bsc-1; outline: as §2
Escherichia coli = experiment: Antimicrobial activity against Escherichia coli assessed per disk; type: functional
Bacillus subtilis [5] = experiment: Antimicrobial activity against Bacillus subtilis assessed per disk; type: functional
Pseudomonas aeruginosa = experiment: Antimicrobial activity against Pseudomonas aeruginosa assessed per disk; type: functional
Candida albicans [6] = experiment: Antimicrobial activity against Candida albicans assessed per disk; type: functional
[7] = system: Trichophyton mentagrophytes; experiment: Antimicrobial activity against Trichophyton mentagrophytes assessed per disk; type: functional
Amorphotheca resinae [8] = experiment: Antimicrobial activity against Cladosporium resinae assessed per disk; type: functional
Human alphaherpesvirus 1 [9] = experiment: Antiviral activity against Herpes simplex virus (type 1 / strain F) ATCC VR 733 in african green monkey BSC1 cells assessed as excess radius from disk edge at 20 ug/disk; type: functional, organism-based; conditions: BSC-1; outline: as §1
Poliovirus 1 [10] = experiment: Antiviral activity against Polio virus 1 Pfizer vaccine in african green monkey BSC1 cells assessed as excess radius from disk edge at 20 ug/disk; type: functional, organism-based; conditions: BSC-1
Outline: (§3)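 Disc assay on BSC cell monolayers (ATCC CCL 26) infected with the Pfizer vaccine strain of poliovirus, with the virus grown on BSC cells. Scored by the radius of the antiviral/cytotoxic zone beyond the disc edge: 2+ = 2-4 mm, 3+ = 4-6 mm, ww = zone over the whole well.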

[11] = Cytotoxicity against african green monkey BSC1 cells at 20 ug/disk; type: cell-based; conditions: chlorocebus aethiops, bsc-1; outline: as §2
Human alphaherpesvirus 1 [12] = experiment: Antiviral activity against Herpes simplex virus (type 1 / strain F) ATCC VR 733 in african green monkey BSC1 cells assessed as excess radius from disk edge at 5 ug/disk; type: functional, BSC-1; conditions: Human alphaherpesvirus 1, Strain F ATCC VR 733; read-out: IZ; outline: as §1
Human alphaherpesvirus 1 [13] = experiment: Antiviral activity against Herpes simplex virus (type 1 / strain F) ATCC VR 733 in african green monkey BSC1 cells assessed as excess radius from disk edge at 1 ug/disk; type: functional, organism-based; conditions: BSC-1; outline: as §1
[14] = Cytotoxicity against african green monkey BSC1 cells at 2 ug/disk; type: cell-based; conditions: chlorocebus aethiops, bsc-1; outline: as §2
[15] = Cytotoxicity against african green monkey BSC1 cells at 5 ug/disk; type: cell-based; conditions: chlorocebus aethiops, bsc-1; outline: as §2
[16] = Cytotoxicity against african green monkey BSC1 cells at 1 ug/disk; type: cell-based; conditions: chlorocebus aethiops, bsc-1; outline: as §2
Human alphaherpesvirus 1 [17] = experiment: Antiviral activity against Herpes simplex virus (type 1 / strain F) ATCC VR 733 in african green monkey BSC1 cells assessed as excess radius from disk edge at 0.5 ug/disk; type: functional, BSC-1; conditions: Human alphaherpesvirus 1, Strain F ATCC VR 733; read-out: IZ; outline: as §1
Human alphaherpesvirus 1 [18] = experiment: Antiviral activity against Herpes simplex virus (type 1 / strain F) ATCC VR 733 in african green monkey BSC1 cells assessed as excess radius from disk edge at 0.4 ug/disk; type: functional, organism-based; conditions: BSC-1; outline: as §1
Human alphaherpesvirus 1 [19] = experiment: Antiviral activity against Herpes simplex virus (type 1 / strain F) ATCC VR 733 in african green monkey BSC1 cells assessed as excess radius from disk edge at 2 ug/disk; type: functional, BSC-1; conditions: Human alphaherpesvirus 1, Strain F ATCC VR 733; read-out: IZ; outline: as §1
[20] = Cytotoxicity against african green monkey BSC1 cells at 0.5 ug/disk; type: cell-based; conditions: chlorocebus aethiops, bsc-1; outline: as §2
[21] = Cytotoxicity against african green monkey BSC1 cells at 0.4 ug/disk; type: cell-based; conditions: chlorocebus aethiops, bsc-1; outline: as §2
Poliovirus 1 [22] = experiment: Antiviral activity against Polio virus 1 Pfizer vaccine in african green monkey BSC1 cells assessed as excess radius from disk edge at 0.5 ug/disk; type: functional, BSC-1; conditions: Enterovirus C; read-out: IZ; outline: as §3
Poliovirus 1 [23] = experiment: Antiviral activity against Polio virus 1 Pfizer vaccine in african green monkey BSC1 cells assessed as excess radius from disk edge at 0.4 ug/disk; type: functional, organism-based; conditions: BSC-1; outline: as §3
[24] = system: Trichophyton mentagrophytes; experiment: Antimicrobial activity against Trichophyton mentagrophytes at 100 units; type: functional, organism-based
Amorphotheca resinae [25] = experiment: Antimicrobial activity against Cladosporium resinae at 100 units; type: functional, organism-based
Bacillus subtilis [26] = experiment: Antimicrobial activity against Bacillus subtilis at 30 ug; type: functional; conditions: read-out: IZ
Candida albicans [27] = experiment: Antimicrobial activity against Candida albicans at 30 ug; type: functional; conditions: read-out: IZ

Compound	IC50 (P388)	MIC (Escherichia coli)	MIC (Bacillus subtilis [5])	MIC (Pseudomonas aeruginosa)	MIC (Candida albicans [6])	MIC [7]	MIC (Amorphotheca resinae [8])	inhibition zone (IZ) (Human alphaherpesvirus 1 [9])	inhibition zone (IZ) (Poliovirus 1 [10])	inhibition zone (IZ) [11]	also measured
CCCCCCc1nccc2c1[nH]c1ccccc12	9 µg/mL (≈ 35.7 µM)	>60 µg	>60 µg	>60 µg	>60 µg	1.9 µg	7.5 µg	–	–	–	zone of inhibition at 40 µg/disc (Human alphaherpesvirus 1 [1]): 1 mm; inhibition zone (IZ) (Human alphaherpesvirus 1 [2]): inactive; inhibition zone (IZ) [3]: 1 mm; inhibition zone (IZ) [4]: 1 mm
COC(=O)C1Cc2c([nH]c3ccccc23)C(C)N1 (stereo not drawn)	120 µg/mL (≈ 491 µM)	>60 µg	>60 µg	>60 µg	7.5 µg	>60 µg	>60 µg	inactive	inactive	Not Active	–
CCc1ncc(S(C)(=O)=O)c2c1[nH]c1ccccc12	> 12.5 µg/mL	>60 µg	30 µg	>60 µg	>60 µg	30 µg	>60 µg	inactive	–	Not Active	–
C=Cc1nccc2c1[nH]c1c(OC(C)=O)cccc12	0.65 µg/mL (≈ 2.58 µM)	>60 µg	7.5 µg	>60 µg	15 µg	0.9 µg	>60 µg	–	–	–	zone of inhibition at 5 µg/disc (Human alphaherpesvirus 1 [12]): 1 mm; inhibition zone (IZ) (Human alphaherpesvirus 1 [13]): inactive; inhibition zone (IZ) [14]: Active; Activity [11]: Active; inhibition zone (IZ) [15]: 2 mm; inhibition zone (IZ) [16]: Not Active
CCc1nccc2c1[nH]c1ccccc12	25 µg/mL (≈ 127 µM)	>120 µg	7.5 µg	>60 µg	1.9 µg	1.9 µg	30 µg	inactive	inactive	Not Active	–
CC(C)c1nccc2c1[nH]c1ccccc12	13 µg/mL (≈ 61.8 µM)	>120 µg	7.5 µg	>60 µg	1.9 µg	0.45 µg	15 µg	inactive	–	Not Active	–
CCc1nccc2c1[nH]c1c(O)cccc12	> 12.5 µg/mL	30 µg	30 µg	>60 µg	30 µg	30 µg	>60 µg	inactive	inactive	Not Active	–
C=Cc1nccc2c1[nH]c1c(OC)cccc12	0.1 µg/mL (≈ 0.446 µM)	>60 µg	7.5 µg	>60 µg	7.5 µg	0.45 µg	15 µg	–	–	–	zone of inhibition at 0.5 µg/disc (Human alphaherpesvirus 1 [17]): 1 mm; inhibition zone (IZ) (Human alphaherpesvirus 1 [18]): inactive; zone of inhibition at 2 µg/disc (Human alphaherpesvirus 1 [19]): 1 mm; inhibition zone (IZ) [14]: 2 mm; inhibition zone (IZ) [20]: 1 mm; inhibition zone (IZ) [21]: Not Active
CCCc1nccc2c1[nH]c1ccccc12	25 µg/mL (≈ 119 µM)	>120 µg	>120 µg	>60 µg	>120 µg	15 µg	>120 µg	inactive	–	Not Active	–
C=Cc1nccc2c1[nH]c1ccccc12	0.1 µg/mL (≈ 0.515 µM)	30 µg	1.9 µg	>60 µg	1.9 µg	0.1 µg	0.9 µg	–	–	–	zone of inhibition at 0.5 µg/disc (Human alphaherpesvirus 1 [17]): 1 mm; inhibition zone (IZ) (Human alphaherpesvirus 1 [18]): inactive; inhibition zone (IZ) [14]: Active; inhibition zone (IZ) [20]: 2 mm; inhibition zone (IZ) [21]: Not Active
CC1NC(C(=O)O)Cc2c1[nH]c1ccccc21 (stereo not drawn)	> 125 µg/mL	>60 µg	>60 µg	>60 µg	>60 µg	>60 µg	>60 µg	inactive	inactive	Not Active	–
C=Cc1nccc2c1[nH]c1c(O)cccc12	–	>60 µg	7.5 µg	>60 µg	15 µg	0.45 µg	3.7 µg	–	–	–	zone of inhibition at 0.5 µg/disc (Human alphaherpesvirus 1 [17]): 1 mm; inhibition zone (IZ) (Human alphaherpesvirus 1 [18]): inactive; zone of inhibition at 0.5 µg/disc (Poliovirus 1 [22]): 1 mm; inhibition zone (IZ) (Poliovirus 1 [23]): inactive; inhibition zone (IZ) [14]: Active; inhibition zone (IZ) [20]: 2 mm; inhibition zone (IZ) [21]: Not Active
NYSTATIN	–	–	–	–	–	–	–	–	–	–	inhibition zone (IZ) [24]: 4 mm; inhibition zone (IZ) (Amorphotheca resinae [25]): 12 mm
CCc1nccc2c1[nH]c1c(OC)cccc12	> 12.5 µg/mL	>60 µg	>60 µg	>60 µg	7.5 µg	7.5 µg	>60 µg	inactive	inactive	Not Active	–
c1ccc2c(c1)[nH]c1cnccc12 [NORHARMANE]	25 µg/mL (≈ 149 µM)	3.7 µg	7.5 µg	>60 µg	1.9 µg	0.9 µg	15 µg	inactive	inactive	Not Active	–
Cc1nccc2c1[nH]c1ccccc12 [HARMAN]	25 µg/mL (≈ 137 µM)	60 µg	7.5 µg	>60 µg	1.9 µg	3.7 µg	15 µg	inactive	inactive	Not Active	–
O=C(N[C@H](CO)[C@H](O)c1ccc([N+](=O)[O-])cc1)C(Cl)Cl [CHLORAMPHENICOL]	–	–	–	–	–	–	–	–	–	–	zone of inhibition at 30 µg/disc (Bacillus subtilis [26]): 12 mm; zone of inhibition at 30 µg/disc (Candida albicans [27]): 8 mm

Reference: ChEMBL document CHEMBL1158972, “New cytotoxic beta-carboline alkaloids from the marine bryozoan, Cribricellina cribraria” (J Nat Prod, 1991)
